The source of these data is article PMC4982705 (Biochemical pharmacology, 2016).

Common to all, as to experiment: intrinsic fluorescence titration
Type in all cases: binding

Experiment [1] deals with SULT1B1 (hSULT1B1, wildtype) (Homo sapiens, UniProt O43704). The procedure, abridged:
(§1)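 Ligand: PAP (cofactor product). Protein: N-terminal 6xHis human SULT1B1, expressed in E. coli BL21-DE3-RIL (IPTG, 20°C) and purified on Ni-NTA. 0.20 µM enzyme in 10 mM sodium phosphate pH 7.8, 10% glycerol, 150 mM NaCl. PAP titrated in; each step mixed 15 s, then intrinsic fluorescence (ex 282, em 338) read for 15 s. Kd from one-site hyperbolic fit; triplicate runs.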

Experiment [2] has as its target SULT1B1 (hSULT1B1, wildtype) (Homo sapiens, UniProt O43704, E275K/H109Y). The procedure, abridged: as §1
For experiment [3], the target named is SULT1B1 (hSULT1B1, wildtype) (Homo sapiens, UniProt O43704, K266E).
Chain of SULT1B1 (hSULT1B1, wildtype) (Homo sapiens, UniProt O43704, K266E) (O43704 whole entry K266E): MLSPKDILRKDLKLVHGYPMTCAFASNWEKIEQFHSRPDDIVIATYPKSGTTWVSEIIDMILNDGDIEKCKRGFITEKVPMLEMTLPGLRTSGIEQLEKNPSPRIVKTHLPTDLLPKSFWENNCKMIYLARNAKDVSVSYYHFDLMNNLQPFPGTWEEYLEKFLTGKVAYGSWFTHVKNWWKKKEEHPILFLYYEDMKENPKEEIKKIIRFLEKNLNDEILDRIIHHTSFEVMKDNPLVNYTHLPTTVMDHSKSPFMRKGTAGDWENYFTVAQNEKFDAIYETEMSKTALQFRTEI
In experiment [4] the target is SULT1B1-K266E/E275K heterodimer (Homo sapiens, UniProt O43704, E275K/K266E). The procedure, abridged:
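His-tagged K266E and E275K SULT1B1 subunits were purified separately from E. coli, then co-incubated at normalized concentrations for 1 h on ice to form the heterodimer. 0.20 µM enzyme in 10 mM sodium phosphate pH 7.8, 10% glycerol, 150 mM NaCl. PAP added stepwise; intrinsic fluorescence (ex 282/em 338) averaged over 15 s after 15 s mixing. Kd from one-site hyperbolic fit; triplicate.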

For experiment [5], the target named is SULT1B1 (hSULT1B1, wildtype) (Homo sapiens, UniProt O43704, E275K). The procedure, abridged:
as §1

Each structure is given as a SMILES string.

Chain of SULT1B1 (hSULT1B1, wildtype) (Homo sapiens, UniProt O43704, E275K) (O43704 whole entry E275K): as the sequence (O43704 whole entry K266E) above, with E266K, E275K counted along it
Chain of SULT1B1 (hSULT1B1, wildtype) (Homo sapiens, UniProt O43704, E275K/H109Y) (O43704 whole entry H109Y/E275K): as the sequence (O43704 whole entry K266E) above, with H109Y, E266K, E275K counted along it
Chain of SULT1B1-K266E/E275K heterodimer (O43704 whole entry K266E): as the sequence (O43704 whole entry K266E) above
Chain of SULT1B1-K266E/E275K heterodimer (O43704 whole entry E275K): as the sequence (O43704 whole entry K266E) above, with E266K, E275K counted along it
Chain of SULT1B1 (hSULT1B1, wildtype) (Homo sapiens, UniProt O43704) (O43704 whole entry): as the sequence (O43704 whole entry K266E) above, with E266K counted along it

Regarding `Nc1ncnc2c1ncn2[C@@H]1O[C@H](COP(=O)(O)O)[C@@H](OP(=O)(O)O)[C@H]1O` [PAP, 3′,5′-diphosphoadenosine], the Kd in experiment [1] worked out at 106 ± 9 nM; in experiment [2] it was 668 ± 31 nM; in experiment [3], 1470 nM; in experiment [4], 180 ± 6 nM; in experiment [5], 80 ± 9 nM.

In general, Kd refers to the constant that tells how readily two partners part at equilibrium.
